This is a sample that favours compounds with a hit; in the whole collection about 3.1% have one here.
IMP-1 inhibitor = IMP-1 metallo-beta-lactamase inhibitors, primary screen, biochemical, epi-absorbance readout, Pseudomonas aeruginosa enzyme; metallo-beta-lactamase IMP-1 (Pseudomonas aeruginosa); purified IMP-1, nitrocefin hydrolysis, epi-absorbance fluorescence; inhibition, % at 5.6 µM; 290,000 compounds, 0.45% hits; AID 1556, 2009;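 active means inhibition above the mean plus 3 SD of all compounds in the same screening run, cut at about 4.5% in these data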;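 further: 0% = IMP-1 with DMSO and 100% = DMSO wells lacking enzyme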
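System: Purified recombinant IMP-1 metallo-beta-lactamase enzyme | Measured by: Fluorescence quenching readout, ex 480/em 530 nm | Replication: Singlicate | Incubation: 15 min preincubation plus 25 min reaction at 25 °C | Evaluation: Percent inhibition from optical density relative to buffer-blank wells | Benchmarks: DMSO with and without IMP-1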
PHOSPHO1 inh = PubChem AID 1565; 290,000 compounds, 1.1% hits; recombinant PHOSPHO1, absorbance phosphatase assay; Phosphoethanolamine/phosphocholine phosphatase (Homo sapiens), Q8TCT1; inhibition, % at 13.3 µM; in the data active means inhibition above about 60%
Target sequence (Q8TCT1 whole entry, looked up): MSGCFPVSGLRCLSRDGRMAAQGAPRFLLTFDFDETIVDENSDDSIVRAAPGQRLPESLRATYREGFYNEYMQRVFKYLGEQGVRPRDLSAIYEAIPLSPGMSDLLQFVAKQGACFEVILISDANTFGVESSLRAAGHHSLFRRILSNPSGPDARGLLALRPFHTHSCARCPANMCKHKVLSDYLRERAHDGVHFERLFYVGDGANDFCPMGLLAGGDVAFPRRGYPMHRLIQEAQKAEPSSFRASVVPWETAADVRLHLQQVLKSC
NS3 helicase inh = inhibitors of HCV NS3 helicase, primary screen, biochemical, Cy5 molecular beacon fluorescence | Hepatitis C virus NS3 helicase | NS3 helicase DNA unwinding | inhibition, % at 10.9 µM | 290,000 compounds, 0.56% hits | AID 1800, 2009;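 active means inhibition above the mean of all tested compounds plus 3 SD, set per campaign, cut at about 35% in these data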;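 further: 0% = DMSO wells and 100% = thioflavine S control wells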
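assay system = NS3 helicase fragment of HCV | buffer or medium = MOPS pH 6.5, MgCl2, DTT, Tween20, BSA | timing = 60 min unwinding reaction at 25 °C after ATP addition | signal = Cy5 beacon fluorescence read at start and 1 h | read-out basis = % inhibition of unwinding | control set = low DMSO, high thioflavine S at 110 µM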
core dimer inh = inhibitors of HCV core protein dimerization, primary screen, biochemical, TR-FRET, high-throughput. TR-FRET GST/Flag-core106 dimerization, 1536-well. inhibition, % at 5 µM. 300,000 compounds, 0.33% hits;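 active means inhibition above the mean of all tested compounds plus 3 SD, set per screening campaign, cut at about 45% in these data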
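System: GST-tagged and Flag-tagged HCV core protein residues 1-106 / Input: core106 proteins, GST 13.5 nM and Flag 17 nM / Buffer or medium: KF-containing HEPES buffer, pH 7.45, DTT, CHAPS, BSA / Probe or stimulus: Eu-anti-GST and XL665-anti-Flag labelled anti-tag antibodies / Schedule: 4 h, 22.5 °C incubation / Technique: TR-FRET 671 and 617 nm emission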
VIM-2 inhibitor = VIM-2 metallo-beta-lactamase inhibitors, primary screen, biochemical, epi-absorbance readout, Pseudomonas aeruginosa enzyme. purified VIM-2, nitrocefin hydrolysis, epi-absorbance fluorescence. inhibition, % at 5.6 µM. 290,000 compounds, 0.89% hits;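 active means inhibition above the mean of all tested compounds plus 3 SD, cutoff set per screening run, cut at about 7.5% in these data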;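 further: red hydrolysis product quenches plate fluorescence so inhibitors raise well fluorescence; 0% = enzyme with DMSO and 100% = DMSO without enzyme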
UBC9 SUMO inh = inhibitors of in vitro SUMOylation cascade, primary screen, biochemical, HTRF, uHTS; HTRF SUMOylation assay, SAE1/SAE2 + UBC9; 290,000 compounds, 0.36% hits; inhibition, % at 35 µM; in the data active means inhibition above about 50%, passing the limit was not always enough
Target sequence (P63279 whole entry, looked up): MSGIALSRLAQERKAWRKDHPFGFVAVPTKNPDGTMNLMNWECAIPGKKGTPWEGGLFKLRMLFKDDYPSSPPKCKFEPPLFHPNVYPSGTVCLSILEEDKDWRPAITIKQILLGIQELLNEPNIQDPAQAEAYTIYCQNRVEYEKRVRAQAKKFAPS
Starred values were filed as active, the others as inactive; . = no result given.

SMILES	IMP-1 inhibitor	PHOSPHO1 inh	NS3 helicase inh	core dimer inh	VIM-2 inhibitor	UBC9 SUMO inh
CCOC(=O)c1c(-c2ccccc2)oc2ccc(OC(C)=O)cc12	-3	7	-3	7	-4	17
Clc1cccc(-c2nnc(SCc3nc4ccccc4[nH]3)n2Cc2ccco2)c1	-2	77*	1	6	0	31
COCCSc1ccccc1C(=O)N1CCc2ccccc2C1	-2	60*	-13	0	-3	-3
O=C(N/N=C/C(Br)=C/c1ccccc1)c1n[nH]c2c1CCC2	-1	6	1	69*	-2	20
CC(C)Cc1nnc(NS(=O)(=O)Cc2ccccc2)s1	-4	13	6	7	10*	14
CCC1CCCCN1CCCNC(=O)c1ccc2c(c1)c(C)c(C)n2C (stereo unspecified)	-2	22	-12	-12	-2	18
Cn1cnc([N+](=O)[O-])c1Sc1ncccc1N	-3	102*	-16	-2	-4	2
CC(=O)C1C(c2ccc(Br)cc2)C2C(C)=NN=C2CC1(C)O (stereo unspecified)	-2	2	-5	0	1	-2
C/C=C\C=C/C(=O)Nc1cccc(C2=NOC3(C2)C[C@@H](C(N)=O)N(C(=O)/C=C/CC)C3)c1 (stereo partly specified)	.	26	.	53*	.	34
CCC(C)NC(=O)c1cc2c(=O)n3ccccc3nc2s1 (stereo unspecified)	-2	61*	5	-4	1	28
COc1ccccc1CN1C[C@@H]2C[C@@H](c3cccc(C)c3)N3CCC[C@@]23C1=O	-1	41	9	7	-2	16
Cc1cccc(NC(=O)C2CC(=O)n3cnnc3S2)c1 (stereo unspecified)	-5	95*	-9	7	-1	8
C=CCSc1nnc(-c2cc3c(-c4ccccc4)nn(C)c3s2)n1C	0	-1	1	15	9.5*	25
COc1ccc(Cc2nnc(NC(=O)c3ccccc3Cl)s2)cc1OC	-2	.	2	12	-2	11
CCOc1cc(/C=N/NC(=O)C(=O)NCc2ccc3c(c2)OCO3)ccc1OCC(=O)N1CCOCC1	-2	20	-4	-7	-1	6
Cc1cccc(NS(=O)(=O)c2c(C(=O)N3CCOCC3)c(C)n(C)c2C)c1C	-4	16	-4	-6	-9	6
CC(C)NC(=O)C(=O)c1cn(C)c2ccccc12	0	-3	-5	2	-1	-15
O=C(NCCN1CCCC1)c1cccc(Cl)c1	0	60*	-22	3	-1	4
Cc1cc(C(=O)NNC(=S)NC(=O)/C=C/c2ccccc2Cl)n[nH]1	-2	94*	6	6	0	-138
CCOCCCNC(=O)c1ccc(/C=C2\Oc3ccccc3N(C)C2=O)cc1	0	16	-21	-7	7.7*	21
Cc1ccc(C(=O)CSc2nc3cc(S(=O)(=O)N4CCOCC4)ccc3o2)cc1	-4	68*	0	12	-2	-1
O=C(O)CC(c1ccccc1)n1cccc1 (stereo unspecified)	-3	87*	10	-4	-1	23
CCOc1cccc(C(=O)Nc2ccc3ccccc3c2)c1	-2	14	4	1	0	-14
CCc1ccc(CN(C)Cc2nc(-c3cccc(Cl)c3)no2)nc1	0	37	-6	-4	-3	10
Cc1ccc(C(=O)C2=C(O)C(=O)N(Cc3cccnc3)C2c2ccc(N(C)C)cc2)o1 (stereo unspecified)	-1	26	4	5	2	12
SMILES	IMP-1 inhibitor	PHOSPHO1 inh	NS3 helicase inh	core dimer inh	VIM-2 inhibitor	UBC9 SUMO inh
Cc1ccc(C2=NNC(C(O)C(O)C(O)C(O)CO)S2)cc1 (stereo unspecified)	-5	90*	-1	-1	-2	13
CCc1cccc(NC(=O)CCS(=O)(=O)c2ccc(Br)cc2)c1	9.8*	5	-10	-92	-1	13
COC(=O)c1cccc(NC(=O)CCNC(=O)c2ccco2)c1	-1	13	2	-11	0	-2
CC(OC(=O)c1ccc2c(=O)n3c(nc2c1)CCC3)C(=O)NC1CCCCC1C (stereo unspecified)	-1	26	8	3	-1	2
Cc1cc(C(=O)OCC(=O)c2ccc(Cl)c([N+](=O)[O-])c2)c2cccc(C)c2n1	-1	-17	12	46*	-4	18
CCOC(=O)c1ccc(N2CCOCC2)c(NC(=O)c2c(-c3ccccc3)noc2C)c1	-2	20	-6	15	-3	-9
Cc1cc(C)c(/C=N/NC(=O)c2nnn(-c3nonc3N)c2CN2CCC(C)CC2)c(C)c1	-4	12	-42	19	-4	-41
COc1ccccc1C(C)NCC(=O)NC(=O)NCc1ccco1 (stereo unspecified)	.	.	.	7	.	.
COc1cc(/C=C/C(=O)OCC(=O)Nc2ccc3c(c2)OCCO3)ccc1OCC#N	-4	35	-5	-4	1	18
Cc1cccc(OCc2nnc(SCC(=O)NC3CCCCC3)n2C)c1	-2	16	1	1	-1	-10
CCSc1nnc(NC(=O)C2Cc3ccccc3CN2S(=O)(=O)CC)s1 (stereo unspecified)	-3	-7	-3	49*	-2	1
CC1CCCN(Cc2c(O)ccc3c2O/C(=C\c2ccco2)C3=O)C1 (stereo unspecified)	-1	-18	17	-8	-3	25
COC(=O)Cn1c2ccc(Cl)cc2c2nc(C)sc21	-4	-13	-8	1	2	6
CC(=O)c1ccc(Nc2cc(C)nc3ccc(C)cc23)cc1	-1	33	4	0	8.4*	20
CC(=O)c1c(C)[nH]c(=S)c(C#N)c1-c1ccc(Cl)cc1	-2	32	-3	13	-4	24
Cc1nc2sc(C(c3ccco3)N3CCC(C)CC3)c(O)n2n1 (stereo unspecified)	-3	-5	7	-111	-4	-5
O=C(O)c1ccc(S(=O)(=O)c2ccc3c(c2)C(=O)N(NC(=O)c2ccccc2)C3=O)cc1	5.1*	-23	-16	6	-2	3
COCCN(Cc1ccccc1)C(=O)c1c(C)nn(-c2ccccc2)c1C	-3	-8	11	0	-3	18
Cc1cc(SCC(=O)c2ccc(O)c(O)c2)n2nc(C)c(-c3ccccc3)c2n1	-4	32	25	10	3	6
CC(C)(C)c1ccc(-c2csc(NNC3=NCCCCC3)n2)cc1	-5	45	10	-4	-5	18
Cc1ccc(C)c(-n2c(-c3cccnc3)n[nH]c2=S)c1	-3	13	-6	0	-1	-14
CC1Cc2ccccc2N1Cc1cc(=O)n2ccsc2n1 (stereo unspecified)	0	-17	3	68*	-1	17
COc1cc(CNCc2ccccn2)ccc1OCc1c(Cl)cccc1Cl	-3	-4	-57	-7	1	-15
